Test results: ChEMBL document CHEMBL1811899, “Synthesis and evaluation of novel 2-butyl-4-chloro-1-methylimidazole embedded chalcones and pyrazoles as angiotensin converting enzyme (ACE) inhibitors” (Bioorg Med Chem, 2011)
Calls of active or inactive are those of the source. No cut-off for these calls is given here.

Experiments:
[1] = molecular target: T1, Angiotensin-converting enzyme (Oryctolagus cuniculus, UniProt P12822); test: (§1) Inhibition of rabbit lung ACE assessed as reduction in hippuryl-histidyl-leucine substrate by colorimetric assay
T1 sequence (P12822 whole entry): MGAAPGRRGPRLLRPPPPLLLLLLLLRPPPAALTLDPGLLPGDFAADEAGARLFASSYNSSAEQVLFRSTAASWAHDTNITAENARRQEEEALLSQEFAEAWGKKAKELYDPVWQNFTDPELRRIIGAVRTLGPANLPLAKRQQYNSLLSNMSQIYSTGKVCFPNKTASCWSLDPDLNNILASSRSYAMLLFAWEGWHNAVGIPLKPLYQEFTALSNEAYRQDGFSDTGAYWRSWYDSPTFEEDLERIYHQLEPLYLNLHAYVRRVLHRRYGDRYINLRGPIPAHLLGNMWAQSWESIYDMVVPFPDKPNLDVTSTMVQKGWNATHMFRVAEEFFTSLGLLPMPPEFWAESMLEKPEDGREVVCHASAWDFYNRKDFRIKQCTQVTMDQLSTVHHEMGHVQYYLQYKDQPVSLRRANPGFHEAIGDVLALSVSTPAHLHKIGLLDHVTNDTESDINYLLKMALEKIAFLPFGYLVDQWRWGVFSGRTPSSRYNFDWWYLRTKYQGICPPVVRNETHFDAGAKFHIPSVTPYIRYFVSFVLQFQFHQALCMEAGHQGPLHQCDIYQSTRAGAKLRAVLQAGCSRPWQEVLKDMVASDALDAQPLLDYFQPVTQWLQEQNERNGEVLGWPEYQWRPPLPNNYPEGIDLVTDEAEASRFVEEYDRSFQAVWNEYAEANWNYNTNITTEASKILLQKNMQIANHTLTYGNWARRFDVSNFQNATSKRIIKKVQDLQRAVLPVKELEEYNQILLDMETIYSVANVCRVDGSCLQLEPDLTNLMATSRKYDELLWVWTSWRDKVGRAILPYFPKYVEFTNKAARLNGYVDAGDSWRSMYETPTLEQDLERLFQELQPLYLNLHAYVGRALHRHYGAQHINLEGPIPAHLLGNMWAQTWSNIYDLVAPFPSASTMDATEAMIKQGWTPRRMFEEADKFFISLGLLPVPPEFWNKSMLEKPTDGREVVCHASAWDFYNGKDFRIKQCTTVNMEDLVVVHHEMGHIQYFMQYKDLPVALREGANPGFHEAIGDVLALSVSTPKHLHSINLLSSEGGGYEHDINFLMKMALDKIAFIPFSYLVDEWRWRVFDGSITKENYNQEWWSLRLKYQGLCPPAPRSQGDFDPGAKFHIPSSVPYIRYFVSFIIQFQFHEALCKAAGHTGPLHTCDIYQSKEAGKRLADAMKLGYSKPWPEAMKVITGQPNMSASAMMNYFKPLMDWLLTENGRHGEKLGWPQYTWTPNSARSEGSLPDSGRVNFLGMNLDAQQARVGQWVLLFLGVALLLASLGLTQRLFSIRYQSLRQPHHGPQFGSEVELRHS
Outline: (§2)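 ACE came from a rabbit lung homogenate in 0.05 M sodium borate, pH 8.2, 0.3 M NaCl, 0.5% Triton X-100 at 4 °C, centrifuged. Enzyme was preincubated with compound for 10 min at 37 °C, then run for 30 min at 37 °C with 5 mM HHL stock in borate/NaCl buffer. Hippuric acid was derivatised with pyridine and benzenesulfonyl chloride and read at 410 nm. IC50 was taken from % inhibition versus concentration curves; means of three experiments.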

[2] = molecular target: T2, Angiotensin-converting enzyme (Oryctolagus cuniculus) (UniProt P12822); test: Inhibition of rabbit lung ACE assessed as reduction in hippuryl-histidyl-leucine substrate at 3 uM by colorimetric assay
T2 sequence (whole entry): T1 sequence (P12822 whole entry)
Outline: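 Rabbit lung homogenised (1 g in 10 mL of 0.05 M sodium borate, pH 8.2, with 0.3 M NaCl and 0.5% Triton X-100, 4 °C) and centrifuged to give the ACE source. Enzyme and test solution preincubated 10 min at 37 °C. The reaction was started with borate/NaCl buffer plus 5 mM HHL stock and run 30 min at 37 °C. Released hippuric acid was reacted with pyridine and benzenesulfonyl chloride, and the yellow product read at 410 nm. Inhibition% = 100 − (T/C)×100.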

[3] = molecular target: T2, Angiotensin-converting enzyme (Oryctolagus cuniculus); test: as §1; outline: as §2

Row | SMILES | IC50 [1] [µM] | inhibition [2] | inhibition [3]
1 | CCCCc1nc(Cl)c(C2CC(c3ccc(OC)cc3)=NN2C(C)=O)n1C (stereo not given) | 2330 |  | 
2 | CCCCc1nc(Cl)c(C2CC(c3ccco3)=NN2C(C)=O)n1C (stereo not given) | 2350 |  | 
3 | CCCCc1nc(Cl)c(/C=C/C(=O)c2ccco2)n1C |  | Active | 
4 | CCCCc1nc(Cl)c(/C=C/C(=O)c2ccc3oc4ccccc4c3c2)n1C |  | Active | 
5 | O=C(/C=C/c1ccc(O)c(O)c1)c1ccc(O)cc1O [BUTEIN] | 730 |  | 
6 | CCCCc1nc(Cl)c(/C=C/C(=O)c2ccccc2)n1C |  | Active | 
7 | CCCCc1nc(Cl)c(C2CC(c3cccc4ccccc34)=NN2C(C)=O)n1C (stereo not given) |  | inactive | 
8 | CCCCc1nc(Cl)c(C2CC(c3cc(OC)c(OC)c(OC)c3)=NN2C(C)=O)n1C (stereo not given) | 2120 |  | 
9 | CCCCc1nc(Cl)c(/C=C/C(=O)c2ccc(OC)cc2)n1C |  | Active | 
10 | CCCCc1nc(Cl)c(/C=C/C(=O)c2cccs2)n1C |  | Active | 
11 | O=c1cc(-c2ccc(O)cc2)oc2cc(O)cc(O)c12 [APIGENIN] | 280 |  | 
12 | CCCCc1nc(Cl)c(C2CC(c3ccc([N+](=O)[O-])cc3)=NN2C(C)=O)n1C (stereo not given) | 2220 |  | 
13 | CCCCc1nc(Cl)c(/C=C/C(=O)c2ccc3c(c2)c2ccccc2n3C)n1C |  | Active | 
14 | CCCCc1nc(Cl)c(/C=C/C(=O)c2ccc(Cl)s2)n1C | 3.6 | Active | Dose-dependent effect
15 | CCCCc1nc(Cl)c(/C=C/C(=O)c2ccc3sc4ccccc4c3c2)n1C | 2.68 |  | Dose-dependent effect
16 | CCCCc1nc(Cl)c(/C=C/C(=O)c2cccnc2)n1C |  | Active | 
17 | CCCCc1nc(Cl)c(/C=C/C(=O)c2cc(OC)c(OC)c(OC)c2)n1C |  | Active | 
18 | CCCCc1nc(Cl)c(/C=C/C(=O)c2cccc3ccccc23)n1C |  | Active | 
19 | CCCCc1nc(Cl)c(/C=C/C(=O)c2ccc([N+](=O)[O-])cc2)n1C |  | Active | 
20 | CCCCc1nc(Cl)c(/C=C/C(=O)c2ccc3ccccc3c2)n1C |  | Active | 
21 | CCCCc1nc(Cl)c(C2CC(c3ccc4sc5ccccc5c4c3)=NN2C(C)=O)n1C (stereo not given) | 2010 |  | 
22 | CCCCc1nc(Cl)c(/C=C/C(=O)c2ccc(C)cc2)n1C |  | Active | 
23 | CCCCc1nc(Cl)c(/C=C/C(=O)c2cccc(Br)n2)n1C |  | Active | 
24 | CCCCc1nc(Cl)c(/C=C/C(=O)c2ccc[nH]2)n1C | 2.24 |  | Dose-dependent effect
25 | CCCCc1nc(Cl)c(/C=C/C(=O)c2ccc(Br)s2)n1C |  | Active | 
26 | CCCCc1nc(Cl)c(C2CC(c3ccc(Cl)s3)=NN2C(C)=O)n1C (stereo not given) | 1800 |  | 
